According to ChEMBL document CHEMBL1124479, “N-[(arylmethoxy)phenyl] and N-[(arylmethoxy)naphthyl] sulfonamides: potent orally active leukotriene D4 antagonists of novel structure” (J Med Chem, 1989):

Key:
Cavia porcellus [1] = experiment: Inhibition of Leukotriene D4 induced bronchoconstriction when compound was administered perorally at a dose of 25 mg/kg in guinea pig; format: functional; conditions: route oral
Summary of the method: (§1)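 Single-dose screen in guinea pigs, with n animals per group. Significance versus control used a two-tailed Student's t test (p < 0.05), or one-way ANOVA with contrasts based on each treatment's difference from its own control mean.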

Cavia porcellus [2] = experiment: Inhibition of ovalbumin-induced bronchoconstriction when compound was administered intraduodenally at a dose of 25 mg/kg in guinea pig; format: functional; conditions: route intraduodenal; summary of the method: as §1
Cavia porcellus [3] = experiment: Inhibition of ovalbumin-induced bronchoconstriction when compound was administered perorally at a dose of 25 mg/kg in guinea pig; format: functional; conditions: route oral; summary of the method: as §1
Cavia porcellus [4] = experiment: Inhibitory dose of the intraduodenally administered compound (10 min before giving agonist) that produced a 50% inhibition of ovalbumin induced bronchoconstriction in guinea pigs; format: functional; conditions: intraduodenal, read-out: ID50 (the source's name)
Summary of the method: (§2)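 Guinea pigs, intraduodenal dosing, with LTD4 or ovalbumin challenge. ID50 is the dose of antagonist giving 50% inhibition of the induced bronchoconstriction.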

Cavia porcellus [5] = experiment: Inhibitory dose of the intragastrically administered compound (120 min before giving agonist) that produced a 50% inhibition of leukotriene D4 induced bronchoconstriction in guinea pigs; format: functional; conditions: po, read-out: ID50 (the source's name)
Summary of the method: (§3)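 Guinea pigs, awake, dosed intragastrically 120 min before agonist challenge (95 min before anesthetic). The LTD4 challenge was given intravenously; ovalbumin served as antigen. ID50 is the dose giving 50% inhibition of LTD4- or ovalbumin-induced bronchoconstriction.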

Cavia porcellus [6] = experiment: Inhibitory dose of the intragastrically administered compound (120 min before giving agonist) that produced a 50% inhibition of ovalbumin induced bronchoconstriction in guinea pigs; format: functional; conditions: po, read-out: ID50 (the source's name); summary of the method: as §3
Cavia porcellus [7] = experiment: Relative inhibitor potency of the intraduodenally administered compound with Wy-48,252 against leukotrien D4 induced bronchoconstriction in guinea pigs; format: functional
Cavia porcellus [8] = experiment: Relative inhibitor potency of the intraduodenally administered compound with Wy-48,252 against ovalbumin induced bronchoconstriction in guinea pigs; format: functional
Cavia porcellus [9] = experiment: Relative inhibitor potency of the intragastrically administered compound with Wy-48,252 against leukotriene D4 induced bronchoconstriction in guinea pigs; format: functional
Summary of the method: (§4)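 Intragastric dosing of awake guinea pigs 120 min before agonist (95 min before anesthetic), with LTD4 or ovalbumin challenge.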

Cavia porcellus [10] = experiment: Inhibitory dose of the intraduodenally administered compound (10 min before giving agonist) that produced a 50% inhibition of leukotriene D4 induced bronchoconstriction in guinea pigs; format: functional; conditions: intraduodenal, read-out: ID50 (the source's name); summary of the method: as §2
Cavia porcellus [11] = experiment: Relative inhibitor potency of the intragastrically administered compound with Wy-48,252 against ovalbumin induced bronchoconstriction in guinea pigs; format: functional; summary of the method: as §4
[12] = target: T1, Polyunsaturated fatty acid 5-lipoxygenase (Rattus norvegicus, UniProt P12527); experiment: Inhibitory concentration to inhibit 5-lipoxygenase in the rat
T1 sequence (P12527 whole entry): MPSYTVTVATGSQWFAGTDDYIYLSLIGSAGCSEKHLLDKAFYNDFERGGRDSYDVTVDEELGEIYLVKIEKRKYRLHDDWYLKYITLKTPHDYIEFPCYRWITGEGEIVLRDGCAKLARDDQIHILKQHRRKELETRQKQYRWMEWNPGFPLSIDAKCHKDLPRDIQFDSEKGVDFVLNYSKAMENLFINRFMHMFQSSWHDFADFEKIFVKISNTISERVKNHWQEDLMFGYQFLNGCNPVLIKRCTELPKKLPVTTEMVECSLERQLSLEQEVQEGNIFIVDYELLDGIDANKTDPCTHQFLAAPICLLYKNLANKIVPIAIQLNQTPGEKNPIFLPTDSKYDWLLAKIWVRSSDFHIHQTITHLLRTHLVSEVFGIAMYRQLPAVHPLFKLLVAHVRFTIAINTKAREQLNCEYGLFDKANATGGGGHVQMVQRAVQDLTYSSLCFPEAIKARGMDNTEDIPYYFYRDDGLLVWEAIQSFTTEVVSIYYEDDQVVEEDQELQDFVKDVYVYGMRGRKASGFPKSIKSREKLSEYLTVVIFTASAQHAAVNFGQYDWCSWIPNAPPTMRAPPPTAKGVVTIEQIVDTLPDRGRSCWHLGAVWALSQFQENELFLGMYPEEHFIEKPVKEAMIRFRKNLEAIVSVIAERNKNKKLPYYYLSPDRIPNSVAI
Summary of the method: (§5)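 Rat PMN assay, measuring 5-lipoxygenase and cyclooxygenase activity. IC50 values are in μM.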

[13] = Disassociation constant was determined; format: ADME
Summary of the method: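 Isolated guinea pig trachea, pretreated with indomethacin and L-cysteine, contracted with LTD4. Antagonism was expressed as a pKB value.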

Cavia porcellus [14] = experiment: Inhibition of ovalbumin-induced bronchoconstriction when compound was administered intraduodenally at a dose of 50 mg/kg in guinea pig; format: functional; conditions: route intraduodenal; summary of the method: as §1
Cavia porcellus [15] = experiment: Inhibitory dose of the intraduodenally administered compound (10 min before giving agonist)that produced a 50% inhibition of ovalbumin induced bronchoconstriction in guinea pigs; format: functional; conditions: intraduodenal, read-out: ID50 (the source's name); summary of the method: as §2
Cavia porcellus [16] = experiment: Relative inhibitor potency of the intraduodenally administered compound with Wy-48,252 against lovalbumininduced bronchoconstriction in guinea pigs; format: functional
Cavia porcellus [17] = experiment: Inhibitory dose of intraduodenally administered compound (10 min before giving agonist) that produced a 50% inhibition of leukotriene D4 induced bronchoconstriction in guinea pig; format: functional; conditions: intraduodenal, read-out: ID50 (the source's name); summary of the method: as §2
Cavia porcellus [18] = experiment: Inhibition of ovalbumin-induced bronchoconstriction when compound was administered perorally at a dose of 50 mg/kg in guinea pig; format: functional; conditions: route oral; summary of the method: as §1
Mus musculus = experiment: Percent inhibition of TPA-induced inflammation at 1 mg/ear in the mouse ear edema; format: functional
Cyclooxygenase = target: T2, Cyclooxygenase (Rattus norvegicus, UniProt P35355+Q63921); experiment: Inhibitory concentration to inhibit Prostaglandin G/H synthase in the rat; format: protein assay; summary of the method: as §5
T2 sequence (P35355 whole entry): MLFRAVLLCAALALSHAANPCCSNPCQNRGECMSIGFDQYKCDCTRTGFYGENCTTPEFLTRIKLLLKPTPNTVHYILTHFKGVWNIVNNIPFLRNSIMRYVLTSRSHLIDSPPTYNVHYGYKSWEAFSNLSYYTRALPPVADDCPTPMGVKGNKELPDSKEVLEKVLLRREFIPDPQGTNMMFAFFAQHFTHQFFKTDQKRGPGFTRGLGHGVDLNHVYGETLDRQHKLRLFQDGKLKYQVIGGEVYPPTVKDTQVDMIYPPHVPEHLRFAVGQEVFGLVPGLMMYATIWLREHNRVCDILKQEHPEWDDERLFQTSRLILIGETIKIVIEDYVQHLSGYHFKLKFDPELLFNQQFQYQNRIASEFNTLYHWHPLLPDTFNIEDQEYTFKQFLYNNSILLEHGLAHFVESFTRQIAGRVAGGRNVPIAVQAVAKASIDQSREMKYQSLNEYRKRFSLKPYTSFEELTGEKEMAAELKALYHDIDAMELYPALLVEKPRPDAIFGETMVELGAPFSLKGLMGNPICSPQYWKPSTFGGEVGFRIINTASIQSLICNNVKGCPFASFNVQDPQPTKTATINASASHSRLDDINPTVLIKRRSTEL
T2 sequence (Q63921 whole entry): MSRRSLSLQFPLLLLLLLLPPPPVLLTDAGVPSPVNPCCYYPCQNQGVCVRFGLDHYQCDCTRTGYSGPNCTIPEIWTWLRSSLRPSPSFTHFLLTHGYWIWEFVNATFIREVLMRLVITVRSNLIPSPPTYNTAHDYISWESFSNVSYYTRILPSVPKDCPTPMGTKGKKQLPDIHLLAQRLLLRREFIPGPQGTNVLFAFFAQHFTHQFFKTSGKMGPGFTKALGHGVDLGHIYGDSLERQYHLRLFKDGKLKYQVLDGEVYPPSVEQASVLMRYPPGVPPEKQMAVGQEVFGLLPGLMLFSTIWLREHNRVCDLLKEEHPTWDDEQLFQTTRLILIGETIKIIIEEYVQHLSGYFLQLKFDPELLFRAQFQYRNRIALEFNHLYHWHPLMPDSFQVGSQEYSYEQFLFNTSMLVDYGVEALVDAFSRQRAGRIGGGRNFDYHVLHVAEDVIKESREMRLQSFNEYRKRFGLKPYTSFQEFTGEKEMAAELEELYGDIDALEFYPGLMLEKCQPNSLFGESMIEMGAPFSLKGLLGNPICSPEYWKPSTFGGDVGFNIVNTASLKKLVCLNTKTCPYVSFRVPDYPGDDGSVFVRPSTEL

Rattus norvegicus = experiment: Percent inhibition of compound (50 mg/kg) in the rat carrageenan paw edema assay; format: functional
Summary of the method: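 Rat carrageenan paw edema, with compound given intragastrically. Read-out is percent inhibition of edema.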

Cavia porcellus [19] = experiment: Inhibition of Leukotriene D4 induced bronchoconstriction in guinea pig by 50 mg/kg i.d.; conditions: at 50 mg/kg

With `O=S(=O)(Nc1cccc(OCc2ncc3ccccc3n2)c1)C(F)(F)F` the inhibition in vivo at 25 mg/kg (Cavia porcellus [1]) was 97%, the inhibition in vivo at 25 mg/kg (Cavia porcellus [2]) was 78% and the inhibition in vivo at 25 mg/kg (Cavia porcellus [3]) was 23%.
Compound `CCCc1c(OCCCCc2nnn[nH]2)ccc(C(C)=O)c1O` [TOMELUKAST] has an ED50 (Cavia porcellus [4]) of 19 mg/kg, an ED50 (Cavia porcellus [5]) of 32 mg/kg and an ED50 (Cavia porcellus [6]) of 38 mg/kg. It also gave a Relative inhibitor potency (Cavia porcellus [7]) of 1, a Relative inhibitor potency (Cavia porcellus [8]) of 1 and a Relative inhibitor potency (Cavia porcellus [9]) of 1. It also gave an ED50 (Cavia porcellus [10]) of 6 mg/kg and a Relative inhibitor potency (Cavia porcellus [11]) of 1.
With `O=S(=O)(Nc1ccc2ccc(OCc3ccc4ccccc4n3)cc2c1)C(F)(F)F` the IC50 [12] was 230 nM, the pKB [13] was 7.04 and the inhibition in vivo at 50 mg/kg (Cavia porcellus [14]) was 86%. For the same compound, the ED50 (Cavia porcellus [15]) was 0.46 mg/kg, the ED50 (Cavia porcellus [5]) was 0.25 mg/kg and the ED50 (Cavia porcellus [6]) was 6.1 mg/kg. The Relative inhibitor potency (Cavia porcellus [7]) was 4, the Relative inhibitor potency (Cavia porcellus [16]) was 41 and the Relative inhibitor potency (Cavia porcellus [9]) was 128. For the same compound, the ED50 (Cavia porcellus [17]) was 1.4 mg/kg, the Relative inhibitor potency (Cavia porcellus [11]) was 6 and the inhibition in vivo at 50 mg/kg (Cavia porcellus [18]) was 83%. For the same compound, the Inhibition (Mus musculus) was 34%, the IC50 (Cyclooxygenase) was 11900 nM and the Inhibition (Rattus norvegicus) was 63%. For the same compound, the inhibition (Cavia porcellus [19]) was 99%.
